High-throughput results (PubChem BioAssay)
Insulin prom up: MIN6 insulin promoter up-regulation | MIN6 insulin promoter-GFP reporter, high-content imaging; hits give high values | z-score at 5 µM | 190,000 compounds, 0.3% hits | AID 1625;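 active = z-score above 3 at 5 µM with at least 500 cells counted in the well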
MT stabilize HCS: microtubule stabilization, imaging screen; HeLa tubulin immunostaining HCS, 24 h; share of cells brighter than vehicle mean+2SD; % tubulin-high responders, % at 10 µM; 200,000 compounds, 0.83% hits;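 active = plate Z-score above 3 for both tubulin-high and condensed-nucleus cell shares, with cell loss under 80%, at 10 µM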;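 also: anti alpha tubulin signal scored within the nucleus-defined area of each cell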
Dynein cargo inh: blocks dynein driven cargo transport along microtubules. 3617.4 mouse cells, GR-EGFP nuclear translocation imaging; test concentration mostly 20 µM; stimulated with dexamethasone, 1 µM; hits give low values. z-score, hits read low. 220,000 compounds, 0.47% hits. AID 1381;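 active = plate z-score of nuclear minus cytoplasmic receptor signal below a set negative limit, without overly bright fluorescence or cell loss, cut at about -3.5 in these data, passing the limit was not always enough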;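 also: z-score of nuclear minus cytoplasmic ring GR-EGFP intensity difference per well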
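Buffer or medium: tetracycline-free induction medium containing charcoal-stripped FBS / Reagent: dexamethasone agonist, 1.0 µM final, for 30 min / Technique: automated 10x imaging of fixed Hoechst-stained cells / Times: induction 48 h, compound 1 h, agonist 30 min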
b-catenin transl: alters nuclear translocation of beta-catenin in HeLa cells | immunofluorescence imaging | nuclear translocation activity, % at 5 µM | 190,000 compounds, 0.3% hits;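 active = nuclear translocation activity above 50% at 5 µM, with a well cell count of 50 or more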;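 also: per-cell ratio of nuclear to cytoplasmic median beta-catenin stain intensity; plate controls were DMSO negative control for no effect and GSK-3 inhibitor IX positive control for full effect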
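Test system: human HeLa cells, endogenous beta-catenin. Times: 24 h compound exposure, 37°C. Measured by: beta-catenin immunofluorescence imaging with DAPI.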
Autophagy HCS: modulators of autophagy; MEF GFP-LC3 puncta imaging; test concentration mostly 10 µM; calls only at 10 µM (by protocol); 190,000 compounds, 0.98% hits;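 active = percentage of spot-positive cells more than 3 SD above its plate mean, without a fluorescence outlier flag or 80% toxicity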;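 also: spot-positive cell cutoff set from DMSO-treated cells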
* marks the source's active call; other numbers are inactive results; i = inactive; · = no result shown; + = active, no number; ! = not confirmed by another sample. Shown are actives, neighbours in structure and some others; about 2.3% of the full set was active somewhere.

SMILES	Insulin prom up	MT stabilize HCS	Dynein cargo inh	b-catenin transl	Autophagy HCS
CN[C@@H]1C[C@@H](c2ccc(Cl)c(Cl)c2)c2ccccc21	-0.61	·	·	0	·
c1ccc(-c2ccc(-c3n(-c4ccccn4)c4ccccc4[n+]3-c3ccccn3)cc2)cc1	0.26	4	1.5	0	+
CCOc1ccccc1-n1c(O)c(C=Nc2ccc(N(CC)CC)cc2)c(=O)[nH]c1=O	·	22*	0.66	-5	i
c1ccc2oc(N3CCNCC3)nc2c1	1.6	6	0.98	0	i
O=C(c1cccn2c(=O)c3cc(Br)ccc3nc12)N1CCC2(CC1)OCCO2	0.75	4	-0.75	·	i
NC(N)=N/N=C/c1cn(-c2ccccc2)nc1-c1cccs1	-0.35	78	-6.6	-2	+
CCCCn1c(O)c(C(C)=NC(C)c2ccccc2)c(=O)[nH]c1=O (stereo not drawn)	-0.13	7	-1.5	3	i
CCC(=NCCN1CCCCC1)c1c(O)n(C)c(=O)n(C)c1=O	0.23	3	0.066	·	+
CCN(CC)c1ccc(N=Cc2c(O)n(Cc3ccccc3)c(=O)[nH]c2=O)cc1	0.48	2	1.7	1	+!
CC(=O)NC(Cc1ccc(N(CCCl)CCCl)cc1)C(=O)NCC(=O)NCC(=O)O (stereo not drawn)	0.5	4	-0.96	0	i
CCn1nc(/C=C/c2ccccc2)nc2c(=O)n(C)c(=O)nc1-2	-4.7	28*	-1.5	-2	i
COc1ccc(-n2cnc3cc(C(=O)N4CCC5(CC4)OCCO5)ccc32)cc1	0.22	13*	-0.79	32	i
COC(=O)C1=Nc2ccccc2/C1=C\c1c(O)n(-c2ccc(Br)cc2)c(=O)[nH]c1=O	1.4	5	-0.26	-7	i
C=C1C(=O)O[C@@H]2C[C@@H](C)[C@@H]3C=CC(=O)[C@@]3(C)[C@@H](O)[C@H]12	·	·	-3.6*	5	·
CN1CCN(c2ncnc3nc[nH]c23)CC1	0.36	2	-0.29	-6	i
Cc1ccn2nc(S(=O)(=O)Nc3c(F)cccc3F)nc2n1	1.1	5	-0.85	·	i
CCCCn1c(O)c(C(CC)=Nc2ccc(OC)cc2OC)c(=O)[nH]c1=O	-0.48	29*	0.68	1	i
N#CC(c1ccccc1)N1CCOCC1 (stereo not drawn)	0.02	·	0.14	-1	·
Cn1c(O)c(C=NCCN2CCN(C(=O)Nc3ccccc3)CC2)c(=O)n(C)c1=O	0.1	·	0.31	0	·
CCCCn1c(O)c(C(CC)=NC(C)c2ccccc2)c(=O)[nH]c1=O (stereo not drawn)	·	47*	-0.99	·	i
NC(Cc1nc2ccccc2[nH]1)c1ccc(Cl)cc1 (stereo not drawn)	-0.33	·	-0.83	1	·
c1ccc2c(N3CCNCC3)nsc2c1	3.1*	2	-0.25	-1	i
Cc1ccc(CN2C3CCCC2CC(NC(=O)Nc2cccc(F)c2)C3)cc1 (stereo not drawn)	-0.14	1	-0.25	-1	+
O=c1[nH]c(=S)[nH]c(O)c1/C=N/N1CCOCC1	-0.01	·	0.52	0	·
O=C(N/N=C/c1c(O)n(Cc2ccccc2)c(=O)[nH]c1=O)c1ccccc1O	0.9	11	-1	0	i
SMILES	Insulin prom up	MT stabilize HCS	Dynein cargo inh	b-catenin transl	Autophagy HCS
CC(C)Sc1nnc(OC(=O)N(C)C)n1-c1ccccc1	-0.12	·	0.22	0	·
O=C(c1cc2c(s1)-c1ccccc1OC2)N1CCC2(CC1)OCCO2	-0.31	54*	-0.4	14	i
O=C(N/N=C/c1c(O)n(Cc2ccc(F)cc2)c(=O)[nH]c1=O)c1ccccc1O	-0.32	14*	-0.11	6	i
CCN(CC)c1ccc(N=Cc2c(O)n(-c3ccccc3)c(=O)[nH]c2=O)cc1	·	·	-0.6	0	·
C/C(=N\N1CCCCCC1)c1c(O)n(C2CCCCC2)c(=O)[nH]c1=O	-0.75	·	-0.18	0	·
Cc1cccn2c(=O)c3cc(C(=O)N4CCC5(CC4)OCCO5)n(C)c3nc12	-0.55	34*	-0.28	41	i
O=c1c2ccccc2nc(-c2cccs2)n1-c1ccccc1	·	1	-0.22	·	i
O=c1[nH]c(=O)n(-c2ccccc2)c(O)c1/C=C1/C(c2ccccc2)=Nc2ccccc21	1.1	31*	0.51	80*	i
O=C1NC(=O)N(Cc2ccc(F)cc2)C(=O)/C1=C\c1ccc([N+](=O)[O-])s1	·	·	-5*	0	·
COP(=O)(NC(=O)C(Cl)(Cl)Cl)OC	0.38	·	0.45	0	·
